Measurements published in ChEMBL document CHEMBL3098105, “7,7'-Diazaindirubin--a small molecule inhibitor of casein kinase 2 in vitro and in cells” (Bioorg Med Chem, 2014).
The source made the active and inactive calls. The calls are words filed in the database; no cut-off is given here.

Columns and labels:
CCRF-CEM = experiment: Antiproliferative activity against human CCRF-CEM cells after 3 days by sulforhodamine B assay; format: functional; details: 72 h
Procedure, shortened: (§1)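 Tested in the NCI 60 cell line panel. GI50 is the concentration giving 50% inhibition of cell growth, and values are the mean of two series of tests.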

[1] = target: Tyrosine-protein kinase Fyn (Homo sapiens) (UniProt P06241); experiment: Inhibition of human Fyn assessed as residual activity at 1 uM relative to control
[2] = target: Ephrin type-B receptor 1 (Homo sapiens) (UniProt P54762); experiment: Inhibition of human EphB1 assessed as residual activity at 1 uM relative to control
Homo sapiens = species: Homo sapiens; experiment: Inhibition of human PKA assessed as residual activity at 1 uM relative to control
[3] = target: Ribosomal protein S6 kinase alpha-1 (Homo sapiens) (UniProt Q15418); experiment: Inhibition of human Rsk1 assessed as residual activity at 1 uM relative to control
[4] = target: Serine/threonine-protein kinase Nek3 (Homo sapiens) (UniProt P51956); experiment: Inhibition of human NEK3 assessed as residual activity at 1 uM relative to control
[5] = target: Mast/stem cell growth factor receptor Kit (Homo sapiens) (UniProt P10721); experiment: Inhibition of KIT (unknown origin) assessed as residual activity at 1 uM relative to control
MDA-MB-435 = experiment: Antiproliferative activity against human MDA-MB-435 cells after 3 days by sulforhodamine B assay; format: functional; details: MDA-MB-435, 72 h; procedure, shortened: as §1
[6] = Antiproliferative activity against human UO31 cells after 3 days by sulforhodamine B assay; format: functional; details: UO-31, 72 h
[7] = target: Tyrosine-protein kinase ABL1 (Homo sapiens) (UniProt P00519); experiment: Inhibition of ABL1 (unknown origin) assessed as residual activity at 1 uM relative to control
[8] = target: Protein-tyrosine kinase 6 (Homo sapiens) (UniProt Q13882); experiment: Inhibition of human BRK assessed as residual activity at 1 uM relative to control
[9] = target: Inhibitor of nuclear factor kappa-B kinase subunit beta (Homo sapiens) (UniProt O14920); experiment: Inhibition of human IKKbeta assessed as residual activity at 1 uM relative to control
[10] = target: Tyrosine-protein kinase ABL2 (Homo sapiens) (UniProt P42684); experiment: Inhibition of human Arg assessed as residual activity at 1 uM relative to control
[11] = target: Proto-oncogene tyrosine-protein kinase receptor Ret (Homo sapiens) (UniProt P07949); experiment: Inhibition of RET (unknown origin) assessed as residual activity at 1 uM relative to control
[12] = target: Tyrosine-protein kinase JAK2 (Homo sapiens) (UniProt O60674); experiment: Inhibition of JAK2 (unknown origin) assessed as residual activity at 1 uM relative to control
A498 = experiment: Antiproliferative activity against human A498 cells after 3 days by sulforhodamine B assay; format: functional; details: A498, 72 h; procedure, shortened: as §1
[13] = Antiproliferative activity against human RXF393 cells after 3 days by sulforhodamine B assay; format: functional; details: RXF 393, 72 h; procedure, shortened: as §1
[14] = target: CDK2/Cyclin A2 (Homo sapiens) (UniProt P24941+P20248); experiment: Inhibition of CDK2/CycA (unknown origin) assessed as residual activity at 10 uM relative to control; format: protein-complex assay
[15] = target: Casein kinase II (Homo sapiens) (UniProt P67870+P68400+P19784); experiment: Inhibition of CK2 in human MCF7 cells assessed as reduction of Akt phosphorylation at S473 at 1 uM after 30 mins by Western blot analysis; format: cell-based
Procedure, shortened: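 MCF7 cells were grown at 37 °C and 5% CO2 in DMEM with 10% heat-inactivated FBS and penicillin/streptomycin. Cells were exposed to 1 µM for the indicated times, with DMSO as the untreated control. Extracts were made in urea lysis buffer, and 20–40 µg protein was run on 10% SDS–PAGE. Blots were probed with primary antibodies (1:1000, overnight, 4 °C) and read by ECL, with β-actin as loading control.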

[16] = target: Protein kinase C iota type (Homo sapiens) (UniProt P41743); experiment: Inhibition of human PKCiota assessed as residual activity at 1 uM relative to control
[17] = target: Myosin light chain kinase, smooth muscle (Homo sapiens) (UniProt Q15746); experiment: Inhibition of human MLCK assessed as residual activity at 1 uM relative to control

Sequence of Tyrosine-protein kinase Fyn (Homo sapiens) (P06241 2-537 limits assumed): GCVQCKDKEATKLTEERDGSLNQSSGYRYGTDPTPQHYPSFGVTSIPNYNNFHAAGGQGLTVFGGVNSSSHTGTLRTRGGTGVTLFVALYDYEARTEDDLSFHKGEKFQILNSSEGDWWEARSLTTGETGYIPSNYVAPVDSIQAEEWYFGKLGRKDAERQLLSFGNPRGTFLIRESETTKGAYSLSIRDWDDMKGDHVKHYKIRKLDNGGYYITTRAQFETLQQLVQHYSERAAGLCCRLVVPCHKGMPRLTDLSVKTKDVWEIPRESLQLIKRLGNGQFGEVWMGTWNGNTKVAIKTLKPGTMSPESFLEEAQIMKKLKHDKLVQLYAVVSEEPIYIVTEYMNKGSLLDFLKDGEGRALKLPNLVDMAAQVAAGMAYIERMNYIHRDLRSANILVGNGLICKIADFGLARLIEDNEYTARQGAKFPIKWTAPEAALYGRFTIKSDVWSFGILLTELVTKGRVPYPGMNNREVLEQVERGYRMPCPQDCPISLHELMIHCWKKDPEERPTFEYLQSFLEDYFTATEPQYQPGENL
Sequence of Mast/stem cell growth factor receptor Kit (Homo sapiens) (P10721 whole entry): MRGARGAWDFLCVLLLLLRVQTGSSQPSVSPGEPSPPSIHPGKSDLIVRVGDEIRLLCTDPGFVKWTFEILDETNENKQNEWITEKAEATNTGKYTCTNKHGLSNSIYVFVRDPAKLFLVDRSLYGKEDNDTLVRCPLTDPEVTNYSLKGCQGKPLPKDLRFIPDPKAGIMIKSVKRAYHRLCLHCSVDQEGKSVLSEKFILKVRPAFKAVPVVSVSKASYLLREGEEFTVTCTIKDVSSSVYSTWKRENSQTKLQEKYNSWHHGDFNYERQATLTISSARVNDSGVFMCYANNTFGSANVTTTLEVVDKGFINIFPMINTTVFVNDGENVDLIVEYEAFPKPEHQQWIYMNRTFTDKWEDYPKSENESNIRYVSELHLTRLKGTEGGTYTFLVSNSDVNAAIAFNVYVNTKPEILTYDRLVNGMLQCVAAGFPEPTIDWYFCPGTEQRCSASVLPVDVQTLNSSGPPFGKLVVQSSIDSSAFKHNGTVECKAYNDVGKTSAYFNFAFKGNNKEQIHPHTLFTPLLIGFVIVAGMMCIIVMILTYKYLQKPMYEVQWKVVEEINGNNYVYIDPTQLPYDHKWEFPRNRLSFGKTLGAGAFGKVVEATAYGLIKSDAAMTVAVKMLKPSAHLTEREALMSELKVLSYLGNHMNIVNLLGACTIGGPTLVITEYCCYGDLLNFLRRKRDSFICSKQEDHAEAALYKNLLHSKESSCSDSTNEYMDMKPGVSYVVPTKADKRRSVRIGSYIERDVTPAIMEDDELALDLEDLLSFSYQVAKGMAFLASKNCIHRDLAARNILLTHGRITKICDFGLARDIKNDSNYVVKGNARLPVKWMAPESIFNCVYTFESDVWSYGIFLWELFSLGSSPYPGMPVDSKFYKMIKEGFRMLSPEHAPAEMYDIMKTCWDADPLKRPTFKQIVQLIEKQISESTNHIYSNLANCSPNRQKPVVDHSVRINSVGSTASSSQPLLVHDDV
Sequence of Protein kinase C iota type (Homo sapiens) (P41743 whole entry): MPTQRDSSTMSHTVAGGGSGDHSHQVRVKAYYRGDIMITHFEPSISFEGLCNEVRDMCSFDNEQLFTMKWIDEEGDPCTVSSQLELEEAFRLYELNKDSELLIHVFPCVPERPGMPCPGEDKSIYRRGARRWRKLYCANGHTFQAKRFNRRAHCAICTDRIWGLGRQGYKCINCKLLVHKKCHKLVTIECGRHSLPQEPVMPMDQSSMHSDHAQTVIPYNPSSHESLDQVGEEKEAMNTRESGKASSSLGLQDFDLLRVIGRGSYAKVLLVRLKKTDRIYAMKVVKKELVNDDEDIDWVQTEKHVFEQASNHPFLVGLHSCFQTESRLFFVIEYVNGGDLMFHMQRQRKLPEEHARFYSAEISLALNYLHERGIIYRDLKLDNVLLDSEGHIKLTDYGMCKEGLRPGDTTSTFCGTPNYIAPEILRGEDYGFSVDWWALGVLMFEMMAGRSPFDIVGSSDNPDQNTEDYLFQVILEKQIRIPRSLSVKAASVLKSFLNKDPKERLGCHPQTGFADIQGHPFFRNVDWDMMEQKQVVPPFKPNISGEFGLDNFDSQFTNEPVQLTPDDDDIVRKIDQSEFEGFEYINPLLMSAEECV
Sequence of Inhibitor of nuclear factor kappa-B kinase subunit beta (Homo sapiens) (O14920 whole entry): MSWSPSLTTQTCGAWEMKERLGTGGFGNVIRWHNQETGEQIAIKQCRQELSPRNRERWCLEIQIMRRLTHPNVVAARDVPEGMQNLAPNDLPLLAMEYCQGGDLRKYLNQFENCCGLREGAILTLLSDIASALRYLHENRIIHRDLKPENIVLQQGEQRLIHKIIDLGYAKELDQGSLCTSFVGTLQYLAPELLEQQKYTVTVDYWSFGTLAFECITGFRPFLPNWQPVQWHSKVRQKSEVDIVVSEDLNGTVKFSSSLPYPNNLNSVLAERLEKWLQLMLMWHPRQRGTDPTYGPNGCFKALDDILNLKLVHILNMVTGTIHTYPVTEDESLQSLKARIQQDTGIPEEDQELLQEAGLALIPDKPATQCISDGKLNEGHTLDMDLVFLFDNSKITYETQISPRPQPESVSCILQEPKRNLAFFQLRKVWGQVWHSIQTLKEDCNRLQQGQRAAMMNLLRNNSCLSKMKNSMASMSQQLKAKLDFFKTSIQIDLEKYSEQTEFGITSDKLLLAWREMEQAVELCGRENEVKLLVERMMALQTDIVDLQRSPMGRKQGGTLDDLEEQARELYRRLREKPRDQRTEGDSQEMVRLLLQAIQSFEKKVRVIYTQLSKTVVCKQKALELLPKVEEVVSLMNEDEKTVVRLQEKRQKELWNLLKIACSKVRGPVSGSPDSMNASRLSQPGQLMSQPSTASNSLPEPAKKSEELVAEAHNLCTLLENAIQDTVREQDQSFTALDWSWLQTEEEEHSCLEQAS
Sequence of Ephrin type-B receptor 1 (Homo sapiens) (P54762 whole entry): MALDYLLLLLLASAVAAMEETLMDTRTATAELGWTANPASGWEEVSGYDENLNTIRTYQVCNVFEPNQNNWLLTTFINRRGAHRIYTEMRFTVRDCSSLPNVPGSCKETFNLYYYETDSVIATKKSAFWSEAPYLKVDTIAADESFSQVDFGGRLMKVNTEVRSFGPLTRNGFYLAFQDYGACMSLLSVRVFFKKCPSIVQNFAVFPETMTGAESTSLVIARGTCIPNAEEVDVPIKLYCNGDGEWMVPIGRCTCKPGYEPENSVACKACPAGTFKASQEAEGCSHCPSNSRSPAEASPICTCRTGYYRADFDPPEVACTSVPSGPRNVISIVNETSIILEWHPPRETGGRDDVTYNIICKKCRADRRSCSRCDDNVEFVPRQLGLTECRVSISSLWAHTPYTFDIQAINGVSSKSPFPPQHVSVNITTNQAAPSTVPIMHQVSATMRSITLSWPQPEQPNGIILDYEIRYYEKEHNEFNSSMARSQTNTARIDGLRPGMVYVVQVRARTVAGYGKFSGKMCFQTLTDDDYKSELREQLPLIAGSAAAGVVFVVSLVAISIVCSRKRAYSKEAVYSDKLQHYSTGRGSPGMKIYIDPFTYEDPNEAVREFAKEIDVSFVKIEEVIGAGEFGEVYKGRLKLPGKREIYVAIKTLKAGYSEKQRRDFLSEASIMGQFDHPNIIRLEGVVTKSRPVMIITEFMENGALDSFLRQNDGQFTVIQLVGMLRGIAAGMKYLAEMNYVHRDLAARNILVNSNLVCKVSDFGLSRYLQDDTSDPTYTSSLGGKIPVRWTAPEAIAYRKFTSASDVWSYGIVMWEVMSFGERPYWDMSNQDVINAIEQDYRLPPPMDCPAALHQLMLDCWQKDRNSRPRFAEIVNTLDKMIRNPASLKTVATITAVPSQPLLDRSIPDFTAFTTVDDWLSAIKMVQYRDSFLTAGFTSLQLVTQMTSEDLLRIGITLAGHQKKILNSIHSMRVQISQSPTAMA
Sequence of Tyrosine-protein kinase ABL1 (Homo sapiens) (P00519 whole entry): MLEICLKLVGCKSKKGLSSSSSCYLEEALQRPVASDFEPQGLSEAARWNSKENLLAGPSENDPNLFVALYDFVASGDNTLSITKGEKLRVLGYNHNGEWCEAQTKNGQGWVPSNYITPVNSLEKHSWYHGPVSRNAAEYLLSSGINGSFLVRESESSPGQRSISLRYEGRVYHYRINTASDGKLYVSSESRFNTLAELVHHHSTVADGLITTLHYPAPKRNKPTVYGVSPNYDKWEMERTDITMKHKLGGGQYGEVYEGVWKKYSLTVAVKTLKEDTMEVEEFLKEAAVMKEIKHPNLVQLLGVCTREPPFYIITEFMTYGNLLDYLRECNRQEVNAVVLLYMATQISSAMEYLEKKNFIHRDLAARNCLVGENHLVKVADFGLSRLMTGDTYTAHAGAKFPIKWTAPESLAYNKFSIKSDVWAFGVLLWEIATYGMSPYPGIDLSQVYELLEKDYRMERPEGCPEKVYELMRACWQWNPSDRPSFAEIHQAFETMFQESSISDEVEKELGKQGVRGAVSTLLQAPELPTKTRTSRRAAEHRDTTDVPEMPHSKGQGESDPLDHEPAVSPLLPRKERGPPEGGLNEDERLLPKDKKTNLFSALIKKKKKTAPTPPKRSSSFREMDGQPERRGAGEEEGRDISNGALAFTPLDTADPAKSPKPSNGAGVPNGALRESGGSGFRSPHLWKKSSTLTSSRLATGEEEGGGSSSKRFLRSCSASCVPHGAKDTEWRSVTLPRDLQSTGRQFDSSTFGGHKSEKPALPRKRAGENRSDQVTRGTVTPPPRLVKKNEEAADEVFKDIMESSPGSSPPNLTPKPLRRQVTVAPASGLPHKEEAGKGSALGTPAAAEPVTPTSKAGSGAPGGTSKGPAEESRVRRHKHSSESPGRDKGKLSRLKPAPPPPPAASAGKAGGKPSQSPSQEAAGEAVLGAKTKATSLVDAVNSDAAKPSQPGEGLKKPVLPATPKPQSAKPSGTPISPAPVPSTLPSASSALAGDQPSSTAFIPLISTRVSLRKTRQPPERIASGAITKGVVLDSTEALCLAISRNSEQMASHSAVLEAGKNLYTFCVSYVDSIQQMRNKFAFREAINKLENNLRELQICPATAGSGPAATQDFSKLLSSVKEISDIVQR

## O=C1Nc2ncccc2/C1=C1/Nc2ncccc2C1=O
CCRF-CEM
  GI50: 2740 nM
[1]
  Activity: 124%
[2]
  Activity: 114%
Homo sapiens
  Activity: 91%
[3]
  Activity: 114%
[4]
  Activity: 109%
[5]
  Activity: 108%
MDA-MB-435
  GI50: 198 nM
[6]
  GI50: 1070 nM
[7]
  Activity: 96%
[8]
  Activity: 102%
[9]
  Activity: 110%
[10]
  Activity: 98%
[11]
  Activity: 97%
[12]
  Activity: 103%
A498
  GI50: 1660 nM
[13]
  GI50: 2190 nM
[14]
  Activity: 106%
[15]
  inhibition: Active
[16]
  Activity: 92%
[17]
  Activity: 73%
